Assay results as given in ChEMBL document CHEMBL4765233, “From Lead to Drug Candidate: Optimization of 3-(Phenylethynyl)-1H-pyrazolo[3,4-d]pyrimidin-4-amine Derivatives as Agents for the Treatment of Triple Negative Breast Cancer” (J Med Chem, 2016).
Calls of active or inactive are those of the source. No cut-off for these calls is given here.

How the values were obtained:
[1] = species: Danio rerio; experiment: Antiangiogenesis activity in EGFP-labelled zebrafish embryo assessed as reduction in formation of dorsal aorta at 1.25 to 5 uM incubated for overnight by fluorescence microscopic analysis; assay type: functional, organism-based; conditions: dose 1.25-5 µM
How it was run: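 Transgenic FLK:EGFP zebrafish kept at 28 °C, pH 7.2−7.4, 14 h light/10 h dark. Embryos at 30 hpf incubated overnight with compound at 1.25, 2.5 or 5 μM beside a blank control. Fish anaesthetized, then vessels imaged by fluorescence microscopy.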

[2] = tested on: MDA-MB-435; experiment: Antiproliferative activity against human MDA-MB-435 cells assessed as reduction in cell viability incubated for 72 hrs by MTT assay; assay type: functional, cell-based; conditions: MDA-MB-435, 72 h
How it was run: (§1)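 MTT viability assay. ATCC cell lines were grown in designated medium with 10% FBS at 37 °C, 5% CO2. Cells seeded at 1500−30000 per well and incubated 24 h, then exposed to compound (0−10 μg/mL) for 72 h. MTT added for 2−4 h. Formazan dissolved in DMSO (adherent) or acidified SDS overnight (suspension), absorbance read at 570 nm. Triplicates; IC50 calculated.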

[3] = tested on: MDA-MB-231; experiment: Antitumor activity against human MDA-MB-231 cells xenografted in SCID mouse assessed as tumor growth inhibition at 40 mg/kg, po qd for 21 days and measured every 3 days; assay type: functional; conditions: MDA-MB-231, po, 504 h, time 21 day
How it was run: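 SCID mice (5−6 weeks) injected subcutaneously with 100 μL of cells at 5 × 10^7/mL. At 150−200 mm3 mice randomized, 6 per group. Oral compounds given in water with 25% PEG400 plus 5% DMSO; paclitaxel given 10 mg/kg/week iv. Tumor volume a×b²/2 and body weight measured every 3 days. Inhibition rate (c−d)/c×100% against vehicle control.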

[4] = Metabolic stability in dog liver microsomes assessed as parent compound remaining at 1 uM measured after 60 mins in presence of NADPH by HPLC-MS/MS analysis; assay type: ADME, Canis lupus familiaris, Microsome; conditions: read-out: Stabilty
How it was run: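 Compound at 1 μM incubated with 0.5 mg/mL liver microsomes and 1 mM NADPH. Samples taken at 0, 10, 15, 30, 45 and 60 min and quenched with acetonitrile. After centrifugation, supernatant analysed by HPLC-MS/MS, with percent parent remaining relative to the 0 min area.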

[5] = molecular target: Fibroblast growth factor receptor 2 (Homo sapiens, UniProt P21802, N549H); experiment: Inhibition of human recombinant FGFR2 N549H mutant (456 to 770 residues) using GGEEEEYFELVKKKK as substrate incubated for 40 mins in presence of [gamma33P-ATP] by radiometric scintillation counting analysis
[6] = molecular target: Fibroblast growth factor receptor 3 (Homo sapiens, UniProt P22607); experiment: Inhibition of human recombinant FGFR3 (447 to 761 residues) using poly(Glu,Tyr)4:1 as substrate incubated for 40 mins in presence of [gamma33P-ATP] by radiometric scintillation counting analysis
How it was run: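 Radiometric kinase assay run as an external profiling service, with ATP at the Km of each kinase. IC50 values are means of two independent experiments.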

[7] = molecular target: Receptor tyrosine-protein kinase erbB-2 (Homo sapiens, UniProt P04626, G778D); experiment: Inhibition of human recombinant ERBB2 G778D mutant (676 to end residues) using poly(Glu,Tyr)4:1 as substrate incubated for 40 mins in presence of [gamma33P-ATP] by radiometric scintillation counting analysis
[8] = molecular target: Platelet-derived growth factor receptor beta (Homo sapiens, UniProt P09619); experiment: Inhibition of human recombinant PDGFRbeta (557 to end residues) using poly(Glu, Tyr)4:1 as substrate incubated for 40 mins in presence of [gamma33P-ATP] by radiometric scintillation counting analysis
[9] = molecular target: BDNF/NT-3 growth factors receptor (Homo sapiens, UniProt Q16620); experiment: Inhibition of human recombinant TRKB (455 to end residues) using poly(Glu,Tyr)4:1 as substrate incubated for 40 mins in presence of [gamma33P-ATP] by radiometric scintillation counting analysis
[10] = tested on: HT-29; experiment: Antiproliferative activity against human HT-29 cells assessed as reduction in cell viability incubated for 72 hrs by MTT assay; assay type: functional, cell-based; conditions: HT-29, 72 h; how it was run: as §1
[11] = tested on: L929; experiment: Cytotoxicity against mouse L929 cells assessed as reduction in cell viability incubated for 72 hrs by MTT assay; assay type: cell-based; conditions: L929, 72 h; how it was run: as §1
[12] = tested on: MDA-MB-231; experiment: Induction of apoptosis in human MDA-MB-231 cells assessed as live cells at 0.03 uM incubated for 24 hrs by annexin V-FITC and propidium iodide staining based flow cytometry analysis (reference value: 96.95 %); assay type: functional
[13] = tested on: MDA-MB-231; experiment: Induction of apoptosis in human MDA-MB-231 cells assessed as early apoptotic cells at 0.1 uM incubated for 24 hrs by annexin V-FITC and propidium iodide staining based flow cytometry analysis (reference value: 2 %); assay type: functional
[14] = molecular target: Proto-oncogene tyrosine-protein kinase Src (Homo sapiens) (UniProt P12931); experiment: Inhibition of Src in human MDA-MB-231 cells assessed as reduction in phosphorylation of Src incubated for 20 hrs by Western blot analysis; assay type: cell-based
How it was run: (§2)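 MDA-MB-231 cells treated with a series of concentrations for 20 h at 37 °C. Cells washed with ice-cold saline and lysed in RIPA buffer with protease cocktail. Lysates cleared at 12000 rpm for 10 min at 4 °C and protein quantified by Bradford. Equal protein separated by SDS-PAGE, transferred to PVDF and probed with antibodies.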

[15] = tested on: MDA-MB-231; experiment: Inhibition of ERK phosphorylation in human MDA-MB-231 cells at 0.01 to 0.3 uM incubated for 20 hrs by Western blot analysis; assay type: cell-based; conditions: dose 0.01-0.3 µM; how it was run: as §2
[16] = tested on: Mus musculus; experiment: In vivo inhibition of ERK in SCID mouse xenografted with human MDA-MB-231 cells assessed as reduction in phosphorylation of ERK in tumor tissue at 40 mg/kg, po QD for 21 days by immunohistochemical analysis; assay type: functional, organism-based; conditions: dose 40.0 mg/kg/day, time 21.0 day
How it was run: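 Tumors taken from xenografted SCID mice dosed orally at 40 mg/kg/q.d. or given control; mice euthanized at set times. Tumors formalin-fixed and paraffin-embedded, stained by immunohistochemistry for phospho-proteins, and imaged by light microscopy.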

[17] = Acute toxicity in Sprague-Dawley rat assessed as histopathological changes in heart at 100 mg/kg, po administered as single dose measured after 24 hrs by H and E staining based light microscope analysis; assay type: organism-based; conditions: in vivo
How it was run: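 Sprague-Dawley rats received a single oral dose of 100 mg/kg in sterile water with 25% (v/v) PEG400 plus 5% DMSO. Organs were examined by histology and immunohistochemistry for pathological changes. Behaviour and side effects were checked daily.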

[18] = tested on: MDA-MB-231; experiment: Inhibition of Fra1 expression in human MDA-MB-231 cells at >0.03 uM incubated for 20 hrs by Western blot analysis; assay type: functional, cell-based; conditions: dose microM >0.03, time 20.0 hrs; how it was run: as §2
[19] = tested on: MDA-MB-231; experiment: Inhibition of tumor mitotic index in SCID mouse xenografted with human MDA-MB-231 cells assessed as reduction in Ki67 expression at 40 mg/kg, po QD for 21 days by immunohistochemical staining analysis; assay type: functional, organism-based; conditions: dose 40.0 mg/kg/day, time 21.0 day
How it was run: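 SCID mice carried subcutaneous MDA-MB-231 xenografts (5 × 10^6 cells in 100 μL). Oral dosing in water with 25% PEG400 and 5% DMSO began at 150–200 mm3. Tumours were removed at the end of study, formalin-fixed and paraffin-embedded, then immunostained.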

Sequence of Fibroblast growth factor receptor 3 (P22607 whole entry, the tested form may be a part): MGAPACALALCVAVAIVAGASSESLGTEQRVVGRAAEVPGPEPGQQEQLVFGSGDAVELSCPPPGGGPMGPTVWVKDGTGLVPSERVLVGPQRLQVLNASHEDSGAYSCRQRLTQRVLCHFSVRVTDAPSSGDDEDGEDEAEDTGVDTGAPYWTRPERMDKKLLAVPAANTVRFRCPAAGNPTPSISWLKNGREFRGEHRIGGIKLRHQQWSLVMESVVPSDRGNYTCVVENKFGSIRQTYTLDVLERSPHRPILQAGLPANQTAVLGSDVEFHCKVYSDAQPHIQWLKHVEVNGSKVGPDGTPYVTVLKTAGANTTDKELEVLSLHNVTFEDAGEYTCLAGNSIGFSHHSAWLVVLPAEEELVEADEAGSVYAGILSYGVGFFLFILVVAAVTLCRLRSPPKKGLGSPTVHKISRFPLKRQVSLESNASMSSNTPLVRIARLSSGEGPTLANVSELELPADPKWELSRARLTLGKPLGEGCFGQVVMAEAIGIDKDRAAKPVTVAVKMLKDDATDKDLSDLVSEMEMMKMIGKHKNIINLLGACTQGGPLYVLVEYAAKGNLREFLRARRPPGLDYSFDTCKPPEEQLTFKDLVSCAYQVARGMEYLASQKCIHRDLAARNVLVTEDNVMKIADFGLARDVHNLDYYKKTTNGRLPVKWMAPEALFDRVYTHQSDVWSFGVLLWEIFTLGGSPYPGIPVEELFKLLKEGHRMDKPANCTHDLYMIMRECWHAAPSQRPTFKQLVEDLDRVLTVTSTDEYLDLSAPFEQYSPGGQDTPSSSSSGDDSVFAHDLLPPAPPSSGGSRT
Sequence of Proto-oncogene tyrosine-protein kinase Src (Homo sapiens) (P12931 2-536 limits assumed): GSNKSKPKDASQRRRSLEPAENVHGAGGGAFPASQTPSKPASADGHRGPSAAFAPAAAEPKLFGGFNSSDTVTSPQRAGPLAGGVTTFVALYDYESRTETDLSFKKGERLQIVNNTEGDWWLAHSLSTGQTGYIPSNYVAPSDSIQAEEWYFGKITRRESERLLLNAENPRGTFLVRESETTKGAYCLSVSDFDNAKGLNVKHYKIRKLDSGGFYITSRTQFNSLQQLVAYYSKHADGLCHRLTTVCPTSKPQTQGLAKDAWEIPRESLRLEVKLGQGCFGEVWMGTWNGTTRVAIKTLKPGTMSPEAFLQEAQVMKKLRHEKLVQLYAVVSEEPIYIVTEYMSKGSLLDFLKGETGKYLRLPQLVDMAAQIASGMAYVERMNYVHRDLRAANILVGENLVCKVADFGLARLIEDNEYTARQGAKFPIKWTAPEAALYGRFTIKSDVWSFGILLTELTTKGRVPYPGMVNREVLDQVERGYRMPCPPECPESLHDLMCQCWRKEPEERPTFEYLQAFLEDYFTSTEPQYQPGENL
Sequence of Receptor tyrosine-protein kinase erbB-2 (P04626 23-1255 G778D limits assumed): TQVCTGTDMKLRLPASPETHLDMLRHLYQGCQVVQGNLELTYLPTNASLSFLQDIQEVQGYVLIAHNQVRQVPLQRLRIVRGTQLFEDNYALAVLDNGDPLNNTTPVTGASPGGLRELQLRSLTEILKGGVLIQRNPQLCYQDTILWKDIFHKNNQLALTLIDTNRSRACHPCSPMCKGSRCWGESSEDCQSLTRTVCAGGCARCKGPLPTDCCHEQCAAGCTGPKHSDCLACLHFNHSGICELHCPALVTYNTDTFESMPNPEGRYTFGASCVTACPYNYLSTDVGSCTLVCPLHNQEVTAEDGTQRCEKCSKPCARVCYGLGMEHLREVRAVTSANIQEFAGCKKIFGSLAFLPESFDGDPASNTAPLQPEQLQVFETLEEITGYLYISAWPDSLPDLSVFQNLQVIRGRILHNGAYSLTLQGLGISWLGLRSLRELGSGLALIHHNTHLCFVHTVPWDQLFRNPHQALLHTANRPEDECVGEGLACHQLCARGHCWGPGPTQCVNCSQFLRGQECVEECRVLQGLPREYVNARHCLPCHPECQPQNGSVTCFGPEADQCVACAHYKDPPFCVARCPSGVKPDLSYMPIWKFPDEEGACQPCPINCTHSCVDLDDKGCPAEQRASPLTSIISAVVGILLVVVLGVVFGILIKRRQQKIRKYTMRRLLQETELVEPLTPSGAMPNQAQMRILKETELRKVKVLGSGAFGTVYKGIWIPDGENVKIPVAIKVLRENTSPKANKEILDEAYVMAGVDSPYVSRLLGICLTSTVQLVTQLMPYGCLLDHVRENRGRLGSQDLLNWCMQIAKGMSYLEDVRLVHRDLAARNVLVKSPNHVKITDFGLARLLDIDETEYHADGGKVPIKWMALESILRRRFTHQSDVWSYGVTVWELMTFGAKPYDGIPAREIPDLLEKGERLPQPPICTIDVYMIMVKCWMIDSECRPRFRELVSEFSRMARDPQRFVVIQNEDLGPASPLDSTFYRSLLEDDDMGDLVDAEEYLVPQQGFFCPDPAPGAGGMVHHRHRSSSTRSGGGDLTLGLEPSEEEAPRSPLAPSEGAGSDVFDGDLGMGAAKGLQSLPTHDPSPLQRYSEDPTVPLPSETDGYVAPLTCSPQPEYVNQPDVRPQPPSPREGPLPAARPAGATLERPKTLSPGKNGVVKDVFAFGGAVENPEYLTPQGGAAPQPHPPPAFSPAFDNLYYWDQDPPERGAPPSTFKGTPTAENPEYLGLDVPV
Sequence of Platelet-derived growth factor receptor beta (P09619 whole entry): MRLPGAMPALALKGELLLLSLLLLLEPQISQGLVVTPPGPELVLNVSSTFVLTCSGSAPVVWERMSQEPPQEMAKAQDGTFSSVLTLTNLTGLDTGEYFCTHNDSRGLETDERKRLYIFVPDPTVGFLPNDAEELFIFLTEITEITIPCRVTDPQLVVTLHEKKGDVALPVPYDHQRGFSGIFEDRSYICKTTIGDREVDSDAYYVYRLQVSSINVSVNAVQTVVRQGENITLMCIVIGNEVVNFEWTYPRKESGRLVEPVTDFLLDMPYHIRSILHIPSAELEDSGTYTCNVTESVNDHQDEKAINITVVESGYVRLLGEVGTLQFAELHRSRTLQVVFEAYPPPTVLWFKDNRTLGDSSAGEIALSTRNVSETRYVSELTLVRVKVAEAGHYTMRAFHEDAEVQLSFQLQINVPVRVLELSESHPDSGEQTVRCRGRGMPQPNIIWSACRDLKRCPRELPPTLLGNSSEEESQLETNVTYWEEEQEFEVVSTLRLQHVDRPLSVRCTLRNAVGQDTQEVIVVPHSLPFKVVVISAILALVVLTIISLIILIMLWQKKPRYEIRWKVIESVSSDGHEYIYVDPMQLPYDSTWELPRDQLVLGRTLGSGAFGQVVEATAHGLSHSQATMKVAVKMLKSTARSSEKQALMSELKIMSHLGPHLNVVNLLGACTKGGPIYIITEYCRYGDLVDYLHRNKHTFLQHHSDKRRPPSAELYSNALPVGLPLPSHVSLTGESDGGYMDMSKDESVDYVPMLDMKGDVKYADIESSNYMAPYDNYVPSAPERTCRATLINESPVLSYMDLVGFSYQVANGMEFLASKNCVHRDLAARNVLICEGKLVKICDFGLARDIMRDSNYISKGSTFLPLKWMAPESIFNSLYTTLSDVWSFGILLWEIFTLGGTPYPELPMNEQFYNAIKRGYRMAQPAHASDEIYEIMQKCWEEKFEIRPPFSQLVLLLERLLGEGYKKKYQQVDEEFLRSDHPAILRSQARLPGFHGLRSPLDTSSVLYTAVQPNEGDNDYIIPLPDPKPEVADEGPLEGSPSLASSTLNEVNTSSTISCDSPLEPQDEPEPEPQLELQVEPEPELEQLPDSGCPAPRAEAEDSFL
Sequence of Fibroblast growth factor receptor 2 (P21802 22-821 N549H limits assumed): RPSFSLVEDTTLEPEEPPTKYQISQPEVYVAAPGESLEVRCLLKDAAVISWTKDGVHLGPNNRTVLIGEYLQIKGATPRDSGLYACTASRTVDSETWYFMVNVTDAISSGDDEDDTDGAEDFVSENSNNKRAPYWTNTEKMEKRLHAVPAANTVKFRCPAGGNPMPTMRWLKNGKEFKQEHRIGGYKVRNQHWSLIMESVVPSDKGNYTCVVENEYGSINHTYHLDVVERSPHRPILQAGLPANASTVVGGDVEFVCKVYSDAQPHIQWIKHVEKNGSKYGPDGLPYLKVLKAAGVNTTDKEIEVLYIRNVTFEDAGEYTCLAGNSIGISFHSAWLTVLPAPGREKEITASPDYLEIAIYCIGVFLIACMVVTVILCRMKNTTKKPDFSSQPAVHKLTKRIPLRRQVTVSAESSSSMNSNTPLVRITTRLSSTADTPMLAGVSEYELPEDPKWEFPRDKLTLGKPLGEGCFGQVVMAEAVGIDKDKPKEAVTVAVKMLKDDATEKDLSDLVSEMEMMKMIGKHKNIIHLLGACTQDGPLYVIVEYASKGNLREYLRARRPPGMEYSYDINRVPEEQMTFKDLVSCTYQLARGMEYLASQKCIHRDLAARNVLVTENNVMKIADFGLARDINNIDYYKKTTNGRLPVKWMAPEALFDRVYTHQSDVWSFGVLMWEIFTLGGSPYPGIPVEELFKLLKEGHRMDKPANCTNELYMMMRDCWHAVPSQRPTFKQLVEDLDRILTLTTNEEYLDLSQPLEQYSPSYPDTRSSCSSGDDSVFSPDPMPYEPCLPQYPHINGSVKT

With `Cc1ccc(NC(=O)c2ccc(C)c(C(F)(F)F)c2)cc1C#Cc1nn([C@H]2CC[C@H](O)CC2)c2ncnc(N)c12` the Activity [1] was “inactive”, the IC50 [2] was 8 nM and the inhibition in vivo at 40 mg/kg/day [3] was 100%. The remaining at 1 h, 1 µM [4] was > 90%, the IC50 [5] was 40 nM and the IC50 [6] was 120 nM. The IC50 [7] was 165 nM, the IC50 [8] was > 10000 nM and the IC50 [9] was 899 nM. The IC50 [10] was 231 nM, the IC50 [11] was > 10000 nM and the Activity [12] was 78.36%. For the same compound, the Activity [13] was 13.48%, the inhibition [14] was “Dose-dependent effect” and the inhibition [15] was “Active”. The inhibition [16] was “Active”, the Activity [17] was “Non-Toxic” and the inhibition [18] was “Active”. The inhibition [19] was “Active”.
